Active and inactive are the calls of the source. No cut-off for these calls is given here.
Experiments:
[1] = Inhibition of tubulin assembly
HCT-116 [2] = test: Cytotoxicity against human HCT116 cells; assay type: functional, cell-based
In short: (§1)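 Growth inhibition assay; IC50 taken as the sample concentration producing 50% reduction in cell growth, each drug concentration tested in triplicate.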

[3] = Inhibition of tubulin assembly at 130 uM
[4] = Inhibition of tubulin assembly at 13 uM
[5] = Cytotoxicity against human H1299 cells; assay type: functional, cell-based; details: NCI-H1299; in short: as §1
HUVEC [6] = test: Cytotoxicity against HUVEC; assay type: cell-based; details: Homo sapiens
In short: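 HUVEC proliferation measured after 72 h incubation; IC50 derived for growth inhibition.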

K562 = test: Cytotoxicity against human K562 cells; assay type: functional, cell-based
HCT-116 [7] = test: Cell cycle arrest in human HCT116 cells assessed as accumulation at G2/M phase at 10 nM after 24 hrs by flow cytometry; assay type: functional
In short: (§2)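 Flow cytometry of cellular DNA content after 24 h exposure to 10, 20 or 50 nM; percentage of cells in G2/M phase reported, DMSO vehicle control; data representative of three independent experiments.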

MDA-MB-231 = test: Cytotoxicity against human MDA-MB-231 cells; assay type: functional, cell-based
[8] = Cell cycle arrest in human H1299 cells assessed as accumulation at G2/M phase at 50 nM after 24 hrs by flow cytometry; assay type: functional, cell-based; details: NCI-H1299; in short: as §2
HUVEC [9] = test: Disruption of integrity of newly formed blood vessels of HUVEC at 100 nM after 3 hrs by tube formation assay; assay type: functional, cell-based; details: Homo sapiens, Blood vessel
In short: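 HUVEC seeded on Matrigel; 24 h later, compound (100 nM) or vehicle added to formed cords; images taken 3 h after addition to assess network integrity.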

[10] = Cell cycle arrest in human H1299 cells assessed as accumulation at G2/M phase at 10 nM after 24 hrs by flow cytometry; assay type: functional, cell-based; details: NCI-H1299; in short: as §2
HCT-116 [11] = test: Cell cycle arrest in human HCT116 cells assessed as accumulation at G2/M phase at 20 nM after 24 hrs by flow cytometry; assay type: functional; in short: as §2
[12] = Cell cycle arrest in human H1299 cells assessed as accumulation at G2/M phase at 20 nM after 24 hrs by flow cytometry; assay type: functional, cell-based; details: NCI-H1299; in short: as §2
HCT-116 [13] = test: Induction of apoptosis in human HCT116 cells after 24 hrs by caspase activation assay; assay type: functional, cell-based
In short: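 Cells treated with 10, 50 and 100 nM for 24 h; caspase 3 and 7 activities measured by standard caspase cleavage assay.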

HCT-116 [14] = test: Cell cycle arrest in human HCT116 cells assessed as accumulation at G2/M phase at 50 nM after 24 hrs by flow cytometry; assay type: functional; in short: as §2

inhibition [3]	inhibition [4]	SMILES	IC50 (HCT-116 [2])	further results
85%	52%	COc1ccc(C(=O)C(=O)c2cc(OC)c(OC)c(OC)c2)cc1OC	300 nM	IC50 [1]: 63000 nM
73%	47%	COc1ccc(C(=O)C(=O)c2cc(OC)c(OC)c(OC)c2)cc1F	700 nM	
58%	35%	COc1cc(C(=O)C(=O)c2cnc3ccccc3c2)cc(OC)c1OC		Activity (HCT-116 [2]): inactive
45%	45%	COc1ccc(C(=O)C(=O)c2cc(OC)c(OC)c(OC)c2)cc1NC(C)=O	350 nM	
79%	34%	COc1cc(C(=O)C(=O)c2ccccc2)cc(OC)c1OC	3000 nM	
0%	12%	COc1cc(C(=O)C(=O)c2ccccc2C#N)cc(OC)c1OC		Activity (HCT-116 [2]): inactive
23%		COc1cc(C(=O)C(=O)c2ccccn2)cc(OC)c1OC		Activity (HCT-116 [2]): inactive
88%	82%	COc1ccc(C(=O)C(=O)c2cc(OC)c(OC)c(OC)c2)cc1N	38 nM	IC50 [1]: 5000 nM; IC50 (K562): 20 nM; Activity (HCT-116 [7]): 13%; IC50 (MDA-MB-231): 30 nM; Activity [8]: 16.5%; Activity (HUVEC [9]): Active; Activity [10]: 11.7%; Activity (HCT-116 [11]): 15.9%; IC50 [5]: 50 nM; Activity [12]: 12.2%; Activity (HCT-116 [13]): Active; IC50 (HUVEC [6]): 40 nM; Activity (HCT-116 [14]): 28%
69%	42%	COc1cc(C(=O)C(=O)c2cccc(O)c2)cc(OC)c1OC	2000 nM	
28%		COc1cc(C(=O)C(=O)c2ccc(C#N)cc2)cc(OC)c1OC		Activity (HCT-116 [2]): inactive
80%	23%	COc1cc(C(=O)C(=O)c2ccc3ccccc3c2)cc(OC)c1OC	3000 nM	
89%	58%	COc1ccc(C(=O)C(=O)c2cc(OC)c(OC)c(OC)c2)cc1	300 nM	IC50 [1]: 21000 nM
14%		COc1ccc(C(=O)C(=O)c2cc(OC)c(OC)c(OC)c2)cc1OC(C)=O	40 nM	IC50 (K562): 25 nM; IC50 (MDA-MB-231): 40 nM; IC50 [5]: 30 nM
73%	65%	COc1ccc(C(=O)C(=O)c2cc(OC)c(OC)c(OC)c2)cc1O	35 nM	IC50 [1]: 1500 nM; IC50 (K562): 25 nM; Activity (HCT-116 [7]): 11%; IC50 (MDA-MB-231): 40 nM; Activity [8]: 27.7%; Activity [10]: 11.4%; Activity (HCT-116 [11]): 18.5%; IC50 [5]: 30 nM; Activity [12]: 15%; Activity (HCT-116 [13]): Active; IC50 (HUVEC [6]): 35 nM; Activity (HCT-116 [14]): 22.8%

SMILES	inhibition [3]	inhibition [4]	IC50 (HCT-116 [2])	further results
COc1ccc(/C=C\c2cc(OC)c(OC)c(OC)c2)cc1O [COMBRETASTATIN A4]	88%	77%	1.8 nM	IC50 [5]: 5 nM; IC50 (HUVEC [6]): 2.5 nM

— ChEMBL document CHEMBL1143096, “Synthesis and antitumor activity of benzils related to combretastatin A-4” (Bioorg Med Chem Lett, 2008)
